Apaf-1 act = activates human Apaf-1 apoptosome. O14727. Apaf-1 apoptosome caspase-3 activation, DEVD-Rh110 fluorescence; stronger effect = lower value. activity change, negative = activation, % at 20 µM. hit rate 0.31% among 330,000. AID 489031;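 active means activity change at or below -40% at 20 µM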
Target sequence (O14727 whole entry, looked up): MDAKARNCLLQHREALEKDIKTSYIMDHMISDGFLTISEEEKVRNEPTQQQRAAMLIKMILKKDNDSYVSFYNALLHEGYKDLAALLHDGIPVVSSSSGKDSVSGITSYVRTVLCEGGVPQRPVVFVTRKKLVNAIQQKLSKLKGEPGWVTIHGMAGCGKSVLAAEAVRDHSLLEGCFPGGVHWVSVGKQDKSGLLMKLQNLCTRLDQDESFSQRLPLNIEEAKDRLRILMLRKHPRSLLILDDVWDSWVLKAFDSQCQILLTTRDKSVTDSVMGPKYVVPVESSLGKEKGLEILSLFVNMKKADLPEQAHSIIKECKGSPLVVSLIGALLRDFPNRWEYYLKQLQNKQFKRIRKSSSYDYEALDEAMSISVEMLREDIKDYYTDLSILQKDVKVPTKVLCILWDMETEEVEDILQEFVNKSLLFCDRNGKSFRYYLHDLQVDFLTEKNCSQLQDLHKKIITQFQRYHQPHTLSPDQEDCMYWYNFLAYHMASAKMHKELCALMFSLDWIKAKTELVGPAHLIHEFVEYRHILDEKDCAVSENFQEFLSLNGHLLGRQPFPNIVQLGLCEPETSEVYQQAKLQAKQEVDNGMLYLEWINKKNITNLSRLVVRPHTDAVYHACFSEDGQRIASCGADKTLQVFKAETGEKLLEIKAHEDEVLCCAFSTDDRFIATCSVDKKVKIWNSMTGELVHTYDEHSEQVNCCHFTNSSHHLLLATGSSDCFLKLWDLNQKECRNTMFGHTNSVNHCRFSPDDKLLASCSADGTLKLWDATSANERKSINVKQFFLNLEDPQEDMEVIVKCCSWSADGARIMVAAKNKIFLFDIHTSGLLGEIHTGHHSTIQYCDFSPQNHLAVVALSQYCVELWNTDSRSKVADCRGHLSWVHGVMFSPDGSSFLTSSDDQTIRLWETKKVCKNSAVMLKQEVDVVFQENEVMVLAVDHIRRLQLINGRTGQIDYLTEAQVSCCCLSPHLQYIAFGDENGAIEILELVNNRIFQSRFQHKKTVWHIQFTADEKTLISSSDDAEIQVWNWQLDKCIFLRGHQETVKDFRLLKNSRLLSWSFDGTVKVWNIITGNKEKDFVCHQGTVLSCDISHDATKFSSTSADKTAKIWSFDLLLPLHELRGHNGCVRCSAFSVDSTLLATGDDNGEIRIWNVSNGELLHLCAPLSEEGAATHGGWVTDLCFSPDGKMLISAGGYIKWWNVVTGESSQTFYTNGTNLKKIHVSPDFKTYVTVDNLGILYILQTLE
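system = biochemical Apaf-1 apoptosome reconstitution | buffer or medium = 20 mM HEPES pH 7.5 with CHAPS, BSA | also added = dATP and cytochrome c as apoptosome triggers, (Z-DEVD)2-Rh110 substrate | incubation = 30 min compound preincubation and 50 min reaction, both room temperature | measured by = fluorescence, 540 nm emission, 480 nm excitation | read-out basis = Caspase-3 cleavage activity downstream of Apaf-1 activation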
Rh110 interf act = counter-screen for Apaf-1 activators: fluorescence interference; shares compounds with Apaf-1 act; Rh110 fluorescence interference, quenched caspase reaction, Ex480/Em540; fluorescence interference (activity change), % at 20 µM, hits read low; 980 tested, under 10 active; AID 504616;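 active means mean activity change at or below -40% when tested at 20 µM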
Apaf-1 act conf2 = confirmation of human Apaf-1 activators; AID 504617; shares compounds with Apaf-1 act; activity change, negative = activation, % at 20 µM; hit rate 5% among 980; reconstituted apoptosome caspase-3 activity, DEVD-Rh110 fluorescence; stronger effect = lower value;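 active means mean activity change at or below -40%, meaning activation of 40% or more, at 20 µM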
* hit, by the source's call. A selection follows.

For COc1ccc(Br)cc1CNc1ccc(O)cc1 the results were Apaf-1 act 95.
O=C(COc1ccccc1[N+](=O)[O-])N/N=C/c1ccncc1 was read as Apaf-1 act -53*, Rh110 interf act 9 and Apaf-1 act conf2 15.
C=CC[C@@H](Cc1ccc(F)cc1)C(=O)OC[C@@H]1CCCN1C(=O)[C@@H](CC=C)CC(=O)N[C@@H](CO)Cc1ccccc1 was read as Apaf-1 act 40.
For COc1ccc(/C=N/Nc2cc(N3CCCC3)nc(N3CCCC3)n2)cc1 the results were Apaf-1 act 93.
Screening COc1ccc(S(=O)(=O)Nc2cccc3c2O[C@H](CN(C)Cc2ccccc2)[C@@H](C)CN([C@H](C)CO)C3=O)cc1 returned Apaf-1 act 53.
Screening Cc1ccc(C)c(S(=O)(=O)NCc2ccc(C(=O)N3CCOCC3)cc2)c1 returned Apaf-1 act -47*, Rh110 interf act 8 and Apaf-1 act conf2 11.
CS(=O)(=O)Nc1ccc(C(=O)Nc2ccc3c(c2)OCO3)cc1 was read as Apaf-1 act -58*, Rh110 interf act -4 and Apaf-1 act conf2 1.
Screening COc1ccc(/C=C/C(=O)Nc2cc(C)nn2-c2nc3ccccc3[nH]2)cc1 returned Apaf-1 act -56*, Rh110 interf act 11 and Apaf-1 act conf2 15.
For O=C1c2c(O)ccc(O)c2C(=O)c2c(NCCNCCO)ccc(NCCNCCO)c21 the results were Apaf-1 act 78.
Cc1ccc2c(C)nc(Nc3nc(CSc4nc5ccccc5[nH]4)cc(=O)[nH]3)nc2c1 was read as Apaf-1 act -71*, Rh110 interf act 4 and Apaf-1 act conf2 5.
`O=C(C[C@H]1C[C@H](C(=O)N2CCOCC2)[C@@]2(CCC3CCCC3)c3[nH]c4ccc(Cl)cc4c3CCN2C1=O)NCCCn1ccnc1` gave Apaf-1 act 58.
For CC1(C(=O)NCc2ccccn2)C=CCN1C(=O)c1ccccc1 (stereo not drawn) the results were Apaf-1 act -273*, Rh110 interf act 6 and Apaf-1 act conf2 -4.
`CCC1Nc2ncnc(N3CCN(c4ccccc4)CC3)c2N(Cc2ccccc2)C1=O` (stereo not drawn) gave Apaf-1 act 60.
Screening N#CCCN(C(=O)COC(=O)C12CC3CC(CC(O)(C3)C1)C2)c1ccc(F)cc1 returned Apaf-1 act 43.
Cc1ccc(-c2csc3nc4c5ccccc5c(NCCCN(C)C)nn4c(=O)c23)cc1 was read as Apaf-1 act 42.
Screening COc1cccc(Cn2cnc3c(NS(=O)(=O)c4ccc(Cl)cc4Cl)c(C)c(C)cc32)c1 returned Apaf-1 act -66*, Rh110 interf act 10 and Apaf-1 act conf2 25.
`COc1cc(OC)cc(C(=O)NCC(=O)OCC(=O)c2ccc3c(c2)-c2ccccc2C3)c1` gave Apaf-1 act -65*, Rh110 interf act -7 and Apaf-1 act conf2 18.
For CN(CCC#N)C(=O)COC(=O)c1cc(Cl)cc(Cl)c1N the results were Apaf-1 act -63*, Rh110 interf act 11 and Apaf-1 act conf2 17.
COc1ccc(C(=O)COC(=O)CCCN=C2NS(=O)(=O)c3ccccc32)c(OC)c1 was read as Apaf-1 act 51.
COc1ccc2c(c1OC)C(=O)OC2C1c2c(cc3c(c2OC)OCO3)CCN1C (stereo not drawn) was read as Apaf-1 act 5.
`CSCCC(NC(=O)c1ccccc1Br)C(=O)N1CCN(C(C)=O)CC1` (stereo not drawn) gave Apaf-1 act 48.
COc1ccc(S(=O)(=O)Nc2cc(SCC(=O)O)c(O)c3ccccc23)cc1 was read as Apaf-1 act 85.
`Cc1cc(SCC2=NNC(=O)C2)c(Cl)cc1Cl` gave Apaf-1 act 47.
CCCOc1ccc(C2C(C(=O)c3ccco3)=C(O)C(=O)N2CCN2CCOCC2)cc1OC (stereo not drawn) was read as Apaf-1 act -492*.
For CN1CCN(CCOc2cccc(Cl)c2)CC1 the results were Apaf-1 act -50*, Rh110 interf act 15 and Apaf-1 act conf2 13.
O=C(Nc1ccccc1C(=O)Nc1cccnc1)c1ccccc1 was read as Apaf-1 act -166*, Rh110 interf act 9 and Apaf-1 act conf2 14.
`NC(CO)C(=O)NNCc1ccc(O)c(O)c1O` (stereo not drawn) gave Apaf-1 act 51.
CC(=O)c1c(O)cc(C)n(Cc2ccccc2)c1=O was read as Apaf-1 act -71*, Rh110 interf act 10 and Apaf-1 act conf2 9.
`COC(=O)CCC(=O)OC1(C)C(=O)C=C2C=C(C3CC3)N(C3CC3)C=C2C1=O` (stereo not drawn) gave Apaf-1 act 54.
CN1CCN(CCCN2c3ccccc3Sc3ccc(C(F)(F)F)cc32)CC1 was read as Apaf-1 act 54.
For O=C(OCc1nc2ccccc2s1)c1ccc([N+](=O)[O-])o1 the results were Apaf-1 act 69.
Screening CN(C)c1cc(N/N=C/c2ccccc2C(F)(F)F)nc(N(C)C)n1 returned Apaf-1 act 56.
CC(C)NC(=O)C1CCN(S(=O)(=O)c2ccc(N3CCCC3=O)cc2)CC1 was read as Apaf-1 act -332*, Rh110 interf act -3 and Apaf-1 act conf2 2.
For C#CCOCCOCCOCCNc1nc(N2CCN(C(=O)CCCCCCCCCCNC(=O)Cn3cc(CCCCCN)nn3)CC2)nc(N2CCN(C(=O)CCCCCCCCCCNC(=O)[C@H]([C@@H](C)CC)n3cc(CCCCCN)nn3)CC2)n1 the results were Apaf-1 act 74.
CCOC(=O)c1c(NC(=O)c2ccc(C)cc2)sc2c1CC(C)(C)NC2(C)C was read as Apaf-1 act 54.
Screening CCCCn1c(NC(=O)c2ccc(F)cc2)c(C#N)c2nc3ccccc3nc21 returned Apaf-1 act 95.
CCOc1ccc(/C=C2\SC(=S)N(CCCC(=O)NCCCN3CCOCC3)C2=O)cc1 was read as Apaf-1 act 42.
`c1cc(SC2CCCCC2)cc(-c2nc3cnccn3c2NC2CCCCC2)c1` gave Apaf-1 act 41.
Screening Cc1noc(/C=C/c2cccs2)c1S(=O)(=O)N1CCC(C(=O)NCCCN2CCC(C)CC2)CC1 returned Apaf-1 act 40.
For COc1ccc(NC(=O)CC2Nc3cccc4cccc(c34)NC2=O)cc1 (stereo not drawn) the results were Apaf-1 act 94.
Screening CCC(C)NC(=O)C1CCN(S(=O)(=O)c2cccc3cccnc23)CC1 (stereo not drawn) returned Apaf-1 act -456*, Rh110 interf act -6 and Apaf-1 act conf2 9.
For Cc1ccc(S(=O)(=O)N2CCN(c3nc(CN4CCCC4)nc4sc(C)c(C)c34)CC2)cc1 the results were Apaf-1 act 48.
COC(=O)c1ccccc1-c1ccc(C(c2c(C)[nH][nH]c2=O)c2c(C)[nH][nH]c2=O)o1 was read as Apaf-1 act 79.
`Cc1cccc(-c2cc3c(nn2)-c2ccccc2C3=O)c1` gave Apaf-1 act 91.
`CC(C)COc1ccc(C(=O)Nc2scc(-c3ccc(Cl)cc3Cl)c2C(N)=O)cc1` gave Apaf-1 act 45.
Screening Oc1ccc(N=Cc2ccc(OCc3ccccc3)cc2)cc1 returned Apaf-1 act 93.
